{
  "source": "paper PMC7965737",
  "about": "(Bioconjugate chemistry, 2019)",
  "key": {"[1]": {"tested_on": "MCF-10A", "assay": "MTT cytotoxicity assay, MCF-10A", "type": "cell-based, Human", "conditions": "non-cancerous cell line MCF-10A, serum-free media, 48 h", "summary_of_the_method": "(§1)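 Cells were seeded at 5×10^3 per well in complete medium. The next day the medium was replaced with serum-free medium containing test compound (0–100 μM) or free doxorubicin (positive control), with untreated cells in serum-free medium as negative control, for 48 h at 37 °C, 5% CO2. MTT (5 mg/mL solution) was then added for 2 h. Formazan was dissolved in 4 mM HCl/0.1% NP40/2-propanol (1:1:1) and read at 570 nm. Viability was taken relative to untreated cells, in triplicate, with the experiment repeated once. IC50 came from a nonlinear fit of normalized data against log concentration.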"}, "[2]": {"tested_on": "MDA-MB-468", "assay": "MTT cytotoxicity assay, MDA-MB-468", "type": "cell-based, Human", "conditions": "MDA-MB-468 breast cancer cell line, serum-free media, 48 h", "summary_of_the_method": "as §1"}},
  "note": "Structures can show the parent of a compound that is named as a salt.",
  "data": [
    {"smiles": "COc1cccc2c1C(=O)c1c(O)c3c(c(O)c1C2=O)C[C@@](O)(C(=O)CO)C[C@@H]3O[C@H]1C[C@H](N)[C@H](O)[C@H](C)O1", "note": "[Dox, Doxorubicin hydrochloride]", "values": [
      {"measurement": "IC50", "setting": "[1]", "value": 0.24, "unit": "µM"},
      {"measurement": "IC50", "setting": "[2]", "value": 0.35, "unit": "µM"}
    ]}
  ]
}
